Active and inactive are the calls of the source. The calls are words filed in the database; no cut-off is given here.
Legend:
[1] = tested on: Cerebellar granule neurone; assay: Neuroprotective activity against glutamate-induced excitotoxicity in mouse primary cerebellar granule neurons assessed as increase in cell viability preincubated for 2 hrs followed by glutamate challenge measured after 24 hrs by MTT assay; type: functional
[2] = tested on: Cerebellar granule neurone; assay: Cytotoxicity against mouse primary cerebellar granule neurons assessed as decrease in cell viability at 100 uM after 24 hrs by MTT assay
[3] = tested on: Cerebellar granule neurone; assay: Neuroprotective activity against glutamate-induced excitotoxicity in mouse primary cerebellar granule neurons assessed as increase in cell viability up to 10 uM preincubated for 2 hrs followed by glutamate challenge measured after 24 hrs by MTT assay; type: functional
Aorta [4] = assay: Vasodilating activity in Sprague-Dawley rat aortic ring precontracted with phenylephrine in absence of endothelium; type: functional, tissue-based; details: for EC50: Rattus norvegicus, Sprague-Dawley, Aorta
[5] = tested on: Cerebellar granule neurone; assay: Neuroprotective activity against glutamate-induced excitotoxicity in mouse primary cerebellar granule neurons assessed as increase in cell viability at 1 uM preincubated for 2 hrs followed by glutamate challenge measured after 24 hrs by MTT assay; type: functional
Aorta [6] = assay: Vasodilating activity in Sprague-Dawley rat aortic ring precontracted with phenylephrine in presence of endothelium; type: functional, tissue-based; details: for EC50: Rattus norvegicus, Sprague-Dawley, Aorta
Cortical neurone [7] = assay: Neuroprotective activity against glutamate-induced neuronal damage in rat cortical neurons assessed as increase in cell viability at 5 uM preincubated for 2 hrs followed by glutamate challenge measured after 24 hrs by […]/propidium iodide staining-based inverted fluorescence microscopic method; type: functional
How it was run: (§1)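 Rat primary cortical neurons given compound for 2 h, then 200 μM glutamate for 24 h in its presence. Viability by FDA/PI double staining, with live cells green (FDA) and dead cells red (PI), scored from fluorescence images. Memantine 5 μM used as positive control.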

Cortical neurone [8] = assay: Neuroprotective activity against glutamate-induced neuronal damage in rat cortical neurons assessed as decrease in formation of hydroxy radicals at 5 uM preincubated for 2 hrs followed by glutamate challenge measured after 12 hrs by HPF dye-based fluorescence assay; type: functional, cell-based
How it was run: (§2)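 Cortical neurons pretreated 2 h with compound, then exposed to 200 μM glutamate for 12 h in its presence. Probes added for a further 30 min: H2DCF-DA 5 μM (H2O2), HPF 10 μM (·OH), DHE 5 μM (superoxide), DAF-FM 5 μM (NO), DHR123 10 μM (peroxynitrite). Intracellular fluorescence measured.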

Cortical neurone [9] = assay: Neuroprotective activity against glutamate-induced neuronal damage in rat cortical neurons assessed as decrease in formation of peroxynitrite at 5 uM preincubated for 2 hrs followed by glutamate challenge measured after 12 hrs by DHR123 dye-based fluorescence assay; type: functional, cell-based; how it was run: as §2
Cortical neurone [10] = assay: Neuroprotective activity in rat cortical neurons assessed as inhibition of glutamate-induced decrease in mitochondrial membrane potential at 5 uM preincubated for 2 hrs followed by glutamate challenge measured after 12 hrs by JC1 staining-based fluorescence assay; type: functional, cell-based
How it was run: (§3)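 Cortical neurons given compound for 2 h, then 200 μM glutamate for 12 h without compound removal. Fluorescence read at 488 nm excitation with dual emission at 529/590 nm.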

Cortical neurone [11] = assay: Neuroprotective activity against glutamate-induced neuronal damage in rat cortical neurons assessed as decrease in formation of superoxide anions at 5 uM preincubated for 2 hrs followed by glutamate challenge measured after 12 hrs by DHE dye-based fluorescence assay; type: functional, cell-based; how it was run: as §2
Cortical neurone [12] = assay: Neuroprotective activity against glutamate-induced neuronal damage in rat cortical neurons assessed as decrease in H2O2 formation at 5 uM preincubated for 2 hrs followed by glutamate challenge measured after 12 hrs by H2DCF-DA dye-based fluorescence assay; type: functional, cell-based; how it was run: as §2
Cortical neurone [13] = assay: Neuroprotective activity against glutamate-induced neuronal damage in rat cortical neurons assessed as decrease in intracellular calcium influx at 5 uM preincubated for 5 min followed by glutamate challenge measured over 280 secs by Fluo-3/AM dye-based fluorescence assay; type: functional, cell-based
How it was run: (§4)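 Cortical neurons loaded with Fluo-3/AM (5 μM) for 30 min at 37 °C, then held in HBSS for 30 min at room temperature. Dye washed out, compound applied for 5 min, and cells imaged with a 20× objective to follow calcium influx.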

Cortical neurone [14] = assay: Neuroprotective activity against glutamate-induced neuronal damage in rat cortical neurons assessed as decrease in formation of nitric oxide at 5 uM preincubated for 2 hrs followed by glutamate challenge measured after 12 hrs by DAF-FM dye-based fluorescence assay; type: functional, cell-based; how it was run: as §2
Cortical neurone [15] = assay: Neuroprotective activity against glutamate-induced neuronal damage in rat cortical neurons assessed as increase in cell viability preincubated for 2 hrs followed by glutamate challenge measured after 24 hrs by […]/propidium iodide staining-based inverted fluorescence microscopic method; type: functional; how it was run: as §1
Cortical neurone [16] = assay: Neuroprotective activity against glutamate-induced neuronal damage in rat cortical neurons assessed as increase in cell viability preincubated for 2 hrs followed by glutamate challenge measured after 24 hrs by MTT assay; type: functional, cell-based
How it was run: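 Rat primary cortical neurons treated with compound for 2 h, then exposed to 200 μM glutamate for another 24 h without compound removal. Viability by MTT assay. Memantine 5 μM served as positive control.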

Cortical neurone [17] = assay: Neuroprotective activity against glutamate-induced neuronal damage in rat cortical neurons assessed as decrease in formation of hydroxy radicals preincubated for 2 hrs followed by glutamate challenge measured after 12 hrs by HPF dye-based fluorescence assay; type: functional, cell-based; how it was run: as §2
Cortical neurone [18] = assay: Neuroprotective activity against glutamate-induced neuronal damage in rat cortical neurons assessed as decrease in H2O2 formation preincubated for 2 hrs followed by glutamate challenge measured after 12 hrs by H2DCF-DA dye-based fluorescence assay; type: functional, cell-based; how it was run: as §2
Cortical neurone [19] = assay: Neuroprotective activity against glutamate-induced neuronal damage in rat cortical neurons assessed as decrease in intracellular calcium influx at 15 uM preincubated for 5 min followed by glutamate challenge measured over 280 secs by Fluo-3/AM dye-based fluorescence assay; type: functional, cell-based; how it was run: as §4
Cortical neurone [20] = assay: Neuroprotective activity against glutamate-induced neuronal damage in rat cortical neurons assessed as decrease in formation of superoxide anions preincubated for 2 hrs followed by glutamate challenge measured after 12 hrs by DHE dye-based fluorescence assay; type: functional, cell-based; how it was run: as §2
Cortical neurone [21] = assay: Neuroprotective activity against glutamate-induced neuronal damage in rat cortical neurons assessed as decrease in formation of nitric oxide preincubated for 2 hrs followed by glutamate challenge measured after 12 hrs by DAF-FM dye-based fluorescence assay; type: functional, cell-based; how it was run: as §2
Cortical neurone [22] = assay: Neuroprotective activity against glutamate-induced neuronal damage in rat cortical neurons assessed as decrease in formation of peroxynitrite preincubated for 2 hrs followed by glutamate challenge measured after 12 hrs by DHR123 dye-based fluorescence assay; type: functional, cell-based; how it was run: as §2
Cortical neurone [23] = assay: Neuroprotective activity in rat cortical neurons assessed as inhibition of glutamate-induced decrease in mitochondrial membrane potential at 5 to 45 uM preincubated for 2 hrs followed by glutamate challenge measured after 12 hrs by JC1 staining-based fluorescence assay; type: functional, cell-based; how it was run: as §3

| SMILES | EC50 [1] | Activity [2] | Activity [3] | Emax (Aorta [4]) | EC50 (Aorta [4]) | Activity [5] | Emax (Aorta [6]) | EC50 (Aorta [6]) | also measured |
| --- | --- | --- | --- | --- | --- | --- | --- | --- | --- |
| CCC12CC3CC(N)(C1)CC(CC(C)CO[N+](=O)[O-])(C3)C2 (stereo unspecified) | 55.2 µM | Toxic | Active | – | – | – | – | – | – |
| CCCC12CC3CC(N)(C1)CC(O[N+](=O)[O-])(C3)C2 (stereo unspecified) | 17.1 µM | – | – | 61.7% | 94.8 µM | Active | 52% | – | – |
| CC12CC3CC(N)(C1)CC(CCCO[N+](=O)[O-])(C3)C2 (stereo unspecified) | 39.8 µM | Toxic | Active | – | – | – | – | – | – |
| CCC12CC3CC(N)(C1)CC(CCCO[N+](=O)[O-])(C3)C2 (stereo unspecified) | 35.2 µM | Toxic | – | 89.8% | 26.9 µM | Active | 95% | 24.4 µM | – |
| CC(CC12CC3CC(N)(C1)CC(CC(C)O[N+](=O)[O-])(C3)C2)O[N+](=O)[O-] (stereo unspecified) | 43 µM | Toxic | Active | – | – | – | – | – | – |
| CCC12CC3CC(N)(C1)CC(O[N+](=O)[O-])(C3)C2 (stereo unspecified) | 15.4 µM | – | – | 42% | 146 µM | Active | 39.5% | – | – |
| CC12CC3CC(C)(C1)CC(N)(C3)C2 [MEMANTINE] | 2.48 µM | – | – | – | – | Active | – | – | Activity (Cortical neurone [7]): Active; Activity (Cortical neurone [8]): Active; Activity (Cortical neurone [9]): Active; inhibition (Cortical neurone [10]): Active; Activity (Cortical neurone [11]): Active; Activity (Cortical neurone [12]): Active; Activity (Cortical neurone [13]): Active; Activity (Cortical neurone [14]): Active |
| CCC12CC3CC(N)(C1)CC(CO[N+](=O)[O-])(C3)C2 (stereo unspecified) | 10.7 µM | – | – | 98.2% | 50.6 µM | Active | 101% | 46.4 µM | Activity (Cortical neurone [15]): Dose-dependent effect; Activity (Cortical neurone [16]): Dose-dependent effect; Activity (Cortical neurone [17]): Dose-dependent effect; Activity (Cortical neurone [18]): Dose-dependent effect; Activity (Cortical neurone [19]): Active; Activity (Cortical neurone [20]): Dose-dependent effect; Activity (Cortical neurone [21]): Dose-dependent effect; Activity (Cortical neurone [22]): Dose-dependent effect; inhibition (Cortical neurone [23]): Active |
| CCCC12CC3CC(N)(C1)CC(CCCO[N+](=O)[O-])(C3)C2 (stereo unspecified) | 57.6 µM | Toxic | Active | – | – | – | – | – | – |
| NC12CC3CC(CO[N+](=O)[O-])(C1)CC(CO[N+](=O)[O-])(C3)C2 | 18.9 µM | – | – | 90.5% | 62.8 µM | Active | 96.8% | 55 µM | – |
| CCCC12CC3CC(N)(C1)CC(CO[N+](=O)[O-])(C3)C2 (stereo unspecified) | 38.1 µM | Toxic | Active | – | – | – | – | – | – |
| CC(CO[N+](=O)[O-])CC12CC3CC(N)(C1)CC(CC(C)CO[N+](=O)[O-])(C3)C2 (stereo unspecified) | 53.2 µM | Toxic | – | 95.8% | 36.5 µM | Active | 100% | 32 µM | – |
| NC12CC3CC(CCCO[N+](=O)[O-])(C1)CC(CCCO[N+](=O)[O-])(C3)C2 | 39.8 µM | Toxic | – | 95.4% | 34.4 µM | Active | 97.7% | 24.6 µM | – |
| CC12CC3CC(N)(C1)CC(O[N+](=O)[O-])(C3)C2 (stereo unspecified) | 24.6 µM | – | Active | – | – | – | – | – | – |
| NC12CC3CC(CCO[N+](=O)[O-])(C1)CC(CCO[N+](=O)[O-])(C3)C2 | 25.9 µM | Toxic | Active | 99.4% | 57.1 µM | – | 102% | 36 µM | – |
| CC12CC3CC(N)(C1)CC(CO[N+](=O)[O-])(C3)C2 (stereo unspecified) | 25.2 µM | – | Active | – | – | – | – | – | – |
| CCC12CC3CC(N)(C1)CC(CC(C)O[N+](=O)[O-])(C3)C2 (stereo unspecified) | 58.4 µM | Toxic | Active | – | – | – | – | – | – |
